# Measured values: PMC8444931 (Clinical and Translational Science, 2021)
# What was measured:
# COVID‐19 [1] = details: in combination with remdesivir, patients with COVID‐19; cited from earlier work
# COVID‐19 [2] = details: phase III RUXCOVID study; cited from earlier work
# JAK2 = JAK2 (Homo sapiens, UniProt O60674); experiment: biochemical
# [3] = system: cytokine‐induced STAT6 phosphorylation; experiment: cytokine‐induced STAT6 phosphorylation in bronchial epithelial cell lines; assay type: cell-based; details: data on file, Theravance Biopharma
# Tyk2 = target: T1, Tyk2 (Homo sapiens, UniProt P29597); experiment: biochemical
# T1 sequence (P29597 897-1176 limits assumed): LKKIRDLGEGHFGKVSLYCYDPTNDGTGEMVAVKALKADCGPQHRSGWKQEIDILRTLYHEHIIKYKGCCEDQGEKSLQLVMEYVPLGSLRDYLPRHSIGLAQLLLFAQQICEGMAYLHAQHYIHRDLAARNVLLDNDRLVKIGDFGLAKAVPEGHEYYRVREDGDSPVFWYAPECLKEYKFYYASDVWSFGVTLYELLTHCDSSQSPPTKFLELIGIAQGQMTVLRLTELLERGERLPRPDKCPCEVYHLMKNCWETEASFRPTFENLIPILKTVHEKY
# [4] = metabolism in dog lung S9 fractions; assay type: in vitro ADME; details: dog lung S9 fortified with 3'‐phosphate‐5'‐phosphosulfate; data on file
# phase I part B = assay type: in vivo, human
# How it was run: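 Double-blind, randomized, placebo-controlled multiple ascending dose study in healthy adults aged 18–50 (FEV1 ≥80% predicted). Three cohorts of 10 (8 active, 2 placebo) got nebulized 1, 3 or 10 mg or placebo once daily for 7 days, staying in residence through day 9. Monitoring covered exams, vital signs, 12-lead ECGs, spirometry, clinical labs and MedDRA-coded TEAEs; follow-up came 1 week (±2 days) after the last dose.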
# [5] = assay type: physicochemical; details: PARI eFlow nebulizer, dose range 0.1–10 mg
# [6] = metabolite identification in dog hepatocytes; assay type: in vitro ADME
# JAK = experiment: cell‐based assays of JAK inhibition; details: Homo sapiens, Epithelial cell, read-out: most potent half‐maximal JAK inhibition (IC50) in a cell‐based assay
# [7] = metabolite identification in rat hepatocytes; assay type: in vitro ADME
# [8] = phase I part B plasma pharmacokinetics; assay type: in vivo, human; details: for DN AUCtau / DN Cmax,ss: dose normalized; for DN AUCtau / DN Cmax,ss / Ctrough,ss: geometric mean (geometric CV%); for AUC / Cmax / Tmax: human, inhaled; for AUC / Cmax / Tmax / Ctrough,ss: plasma
# How it was run: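 Healthy adults got nebulized 1, 3 or 10 mg once daily for 7 days. Serial blood was drawn through 24 h after the day-1 dose and from predose through 48 h after the day-7 dose; troughs were drawn predose on days 3–6. Day-7 parameters, including dose-normalized values, were given as geometric mean (geometric CV%). Accumulation ratios were AUCtau/day-1 AUC0-24 and Cmax,ss/day-1 Cmax.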
# elimination in the rat = assay type: in vivo; details: preclinical data
# [9] = human plasma protein binding; assay type: in vitro ADME
# [10] = metabolite identification in human hepatocytes; assay type: in vitro ADME
# [11] = phase I part A plasma pharmacokinetics; assay type: in vivo, human; details: for Tmax / AUC(0-t) / Cmax / Vd/F: human, plasma, inhaled or intranasal
# How it was run: (§1)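 Healthy adults got a single nebulized dose (1, 3 or 10 mg). Blood and urine were sampled predose and over 72 h postdose. Plasma and urine PK parameters were estimated per participant and summarized as geometric mean (CV%). Urinary excretion was expressed as cumulative percentage of administered dose.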
# [12] = metabolism in human lung S9; assay type: in vitro ADME; details: data on file
# JAK1 = JAK1 (Homo sapiens, UniProt P23458); experiment: biochemical
# Sequence of JAK1 (P23458 875-1153 limits assumed): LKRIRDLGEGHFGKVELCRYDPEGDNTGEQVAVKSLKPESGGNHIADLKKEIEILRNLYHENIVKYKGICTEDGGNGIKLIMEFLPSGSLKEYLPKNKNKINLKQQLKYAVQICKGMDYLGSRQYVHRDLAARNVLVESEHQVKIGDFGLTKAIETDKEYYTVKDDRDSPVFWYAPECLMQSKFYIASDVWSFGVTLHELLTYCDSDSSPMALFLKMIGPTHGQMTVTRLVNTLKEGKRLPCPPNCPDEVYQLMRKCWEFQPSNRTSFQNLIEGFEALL
# [13] = phase I part A urine pharmacokinetics; assay type: in vivo, human; details: geometric mean (CV%)
# How it was run: as §1
# phase I part A = assay type: in vivo, human; details: for TEAE Cough / TEAE Dizziness / TEAE Headache / TEAE related to nezulcitinib / Total participants with TEAEs: part A
# How it was run: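 Healthy adults aged 18–50 (BMI 18–32 kg/m^2, FEV1 ≥80% predicted) in a double-blind, randomized, placebo-controlled single ascending dose study. Three cohorts of 8 (6 active, 2 placebo) got one nebulized dose of 1, 3 or 10 mg or placebo; a sentinel pair was dosed ≥24 h first. TEAEs were coded by MedDRA, with follow-up 1 week (±2 days) post-dose.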
# [14] = metabolism in rat lung S9; assay type: in vitro ADME; details: data on file
# [15] = one participant, 10 mg, part B, by day 9, deemed not related to study drug
# [16] = part B, 1 mg once daily for 7 days (n = 8)
# [17] = part B, 3 mg once daily for 7 days (n = 8)
# [18] = part B, 10 mg once daily for 7 days (n = 8)
# [19] = part B, all nezulcitinib doses, Total (n = 24)
# [20] = all nezulcitinib doses, Total (n = 18)
# [21] = single inhaled dose 1 mg (n = 6)
# [22] = single inhaled dose 3 mg (n = 6)
# [23] = single inhaled dose 10 mg (n = 6)
# Sequence of JAK2 (O60674 849-1124 limits assumed): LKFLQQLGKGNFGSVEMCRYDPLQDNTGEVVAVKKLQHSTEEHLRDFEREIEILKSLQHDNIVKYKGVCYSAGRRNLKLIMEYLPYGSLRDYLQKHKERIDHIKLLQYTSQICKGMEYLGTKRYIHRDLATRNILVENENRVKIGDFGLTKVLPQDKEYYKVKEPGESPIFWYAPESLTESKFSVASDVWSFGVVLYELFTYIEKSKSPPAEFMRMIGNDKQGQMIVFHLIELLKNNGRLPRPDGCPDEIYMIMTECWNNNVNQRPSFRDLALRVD
smiles,measurement,setting,value
CCS(=O)(=O)N1CC(CC#N)(n2cc(-c3ncnc4[nH]ccc34)cn2)C1 [baricitinib],recovery time,COVID‐19 [1],significantly shortened recovery time
N#CC[C@H](C1CCCC1)n1cc(-c2ncnc3[nH]ccc23)cn1 [ruxolitinib],primary end point,COVID‐19 [2],did not meet its primary end point
CCc1cc(O)ccc1-c1ccc2c(-c3nc4c([nH]3)CN(C(C)C)[C@H](C(=O)N3CC(N(C)C)C3)C4)n[nH]c2c1 [Nezulcitinib],Ki,JAK2,0.0251 nM
same,inhibition of cytokine‐induced STAT6 phosphorylation,[3],inhibits
same,Ki,Tyk2,0.631 nM
same,metabolic stability in lung S9,[4],extensive conversion to the sulfation product
same,alanine aminotransferase (ALT) elevation,phase I part B; [15],3.8 × ULN
same,aspartate aminotransferase (AST) elevation,phase I part B; [15],approximately 2.8 × ULN
same,Moderate or severe TEAEs,phase I part B; [16],0 n (%)
same,TEAE Cough,phase I part B; [16],0 n (%)
same,TEAE Dizziness,phase I part B; [16],1 (13) n (%)
same,TEAE Headache,phase I part B; [16],1 (13) n (%)
same,TEAE Lethargy,phase I part B; [16],1 (13) n (%)
same,TEAE Medical device site reaction,phase I part B; [16],0 n (%)
same,TEAE related to nezulcitinib,phase I part B; [16],0 n (%)
same,Total participants with TEAEs,phase I part B; [16],4 (50) n (%)
same,Moderate or severe TEAEs,phase I part B; [17],0 n (%)
same,TEAE Cough,phase I part B; [17],2 (25) n (%)
same,TEAE Dizziness,phase I part B; [17],1 (13) n (%)
same,TEAE Headache,phase I part B; [17],3 (38) n (%)
same,TEAE Lethargy,phase I part B; [17],0 n (%)
same,TEAE Medical device site reaction,phase I part B; [17],0 n (%)
same,TEAE related to nezulcitinib,phase I part B; [17],0 n (%)
same,Total participants with TEAEs,phase I part B; [17],3 (38) n (%)
same,Moderate or severe TEAEs,phase I part B; [18],2 (25) n (%)
same,TEAE Cough,phase I part B; [18],3 (38) n (%)
same,TEAE Dizziness,phase I part B; [18],1 (13) n (%)
same,TEAE Headache,phase I part B; [18],0 n (%)
same,TEAE Lethargy,phase I part B; [18],0 n (%)
same,TEAE Medical device site reaction,phase I part B; [18],1 (13) n (%)
same,TEAE related to nezulcitinib,phase I part B; [18],1 (13) n (%)
same,Total participants with TEAEs,phase I part B; [18],6 (75) n (%)
same,TEAE Cough,phase I part B; [19],5 (21) n (%)
same,TEAE Dizziness,phase I part B; [19],3 (13) n (%)
same,TEAE Headache,phase I part B; [19],4 (17) n (%)
same,TEAE Lethargy,phase I part B; [19],1 (4) n (%)
same,TEAE Medical device site reaction,phase I part B; [19],1 (4) n (%)
same,TEAE related to nezulcitinib,phase I part B; [19],1 (4) n (%)
same,Total participants with TEAEs,phase I part B; [19],13 (54) n (%)
same,changes from baseline in vital sign and ECG assessments,phase I part B; parts A and B,No clinically significant changes
same,severe or serious AEs,phase I part B; parts A and B,No severe or serious AEs
same,tolerability,"phase I part B; single daily doses up to 10 mg for 7 days, healthy participants",generally well‐tolerated
same,"emitted fine particle dose, of the nominal dose",[5],40%
same,primary metabolite,[6],sulfation product
same,IC50,JAK,12.6 nM
same,primary metabolite,[7],sulfation product
same,DN AUCtau,"[8]; part B day 7, 1 mg once daily",21.0 (25.7) ng•h/ml/mg
same,"DN Cmax,ss","[8]; part B day 7, 1 mg once daily",5.6 (24.1) ng/ml/mg
same,DN AUCtau,"[8]; part B day 7, 3 mg once daily",17.2 (32.5) ng•h/ml/mg
same,"DN Cmax,ss","[8]; part B day 7, 3 mg once daily",5.9 (42.6) ng/ml/mg
same,DN AUCtau,"[8]; part B day 7, 10 mg once daily",17.8 (65.0) ng•h/ml/mg
same,"DN Cmax,ss","[8]; part B day 7, 10 mg once daily",5.0 (46.4) ng/ml/mg
same,AUC,[8]; 1 mg,21 ng·h/mL
same,Cmax,[8]; 1 mg,5.6 ng/mL
same,Tmax,[8]; 1 mg,1 h
same,AUC,[8]; 3 mg,51.6 ng·h/mL
same,Cmax,[8]; 3 mg,17.6 ng/mL
same,Tmax,[8]; 3 mg,1 h
same,AUC,[8]; 10 mg,178 ng·h/mL
same,Cmax,[8]; 10 mg,49.6 ng/mL
same,Tmax,[8]; 10 mg,1 h
same,dose proportionality of plasma exposures (Cmax and AUC0–t),"[8]; part B, 7 days of once‐daily dosing 1, 3, 10 mg",increased proportionally
same,time to steady‐state plasma concentrations,"[8]; part B, once‐daily dosing, from daily plasma trough concentrations",≤ 4 days
same,"Ctrough,ss","[8]; part B day 7, 1 mg once daily",0.2 (29.5) ng/ml
same,"Ctrough,ss","[8]; part B day 7, 3 mg once daily",0.3 (39.0) ng/ml
same,"Ctrough,ss","[8]; part B day 7, 10 mg once daily",1.1 (83.6) ng/ml
same,amount eliminated in the urine and bile as unchanged compound,elimination in the rat,minor amount
same,fraction unbound,[9],0.019
same,primary metabolite,[10],"an oxidation, methylation, and glucuronidation product"
same,Tmax,[11],~1 h
same,AUC(0-t),[11]; 1 mg,18.7 ng·h/mL
same,Cmax,[11]; 1 mg,5.5 ng/mL
same,Vd/F,[11]; 1 mg,1390 L
same,AUC(0-t),[11]; 3 mg,45.2 ng·h/mL
same,Cmax,[11]; 3 mg,13.8 ng/mL
same,Tmax,[11]; 3 mg,1 h
same,Vd/F,[11]; 3 mg,2300 L
same,AUC(0-t),[11]; 10 mg,157 ng·h/mL
same,Cmax,[11]; 10 mg,47.3 ng/mL
same,Tmax,[11]; 10 mg,1 h
same,Vd/F,[11]; 10 mg,2200 L
same,dose proportionality of plasma exposures (Cmax and AUC0‐t),"[11]; part A, single dose 1, 3, 10 mg",increased proportionally
same,metabolic stability in lung S9,[12],relatively stable
same,Ki,JAK1,0.0501 nM
same,Cum%Dose (cumulative percentage of administered dose excreted),[13]; single inhaled dose 1 mg,0.97 (38.3) %
same,Cum%Dose (cumulative percentage of administered dose excreted),[13]; single inhaled dose 3 mg,0.72 (17.5) %
same,Cum%Dose (cumulative percentage of administered dose excreted),[13]; single inhaled dose 10 mg,0.84 (41.6) %
same,TEAE Cough,phase I part A; [20],2 (11) n (%)
same,TEAE Dizziness,phase I part A; [20],2 (11) n (%)
same,TEAE Headache,phase I part A; [20],1 (6) n (%)
same,TEAE related to nezulcitinib,phase I part A; [20],0 n (%)
same,Total participants with TEAEs,phase I part A; [20],6 (33) n (%)
same,TEAE Cough,phase I part A; [21],1 (17) n (%)
same,TEAE Dizziness,phase I part A; [21],1 (17) n (%)
same,TEAE Headache,phase I part A; [21],1 (17) n (%)
same,TEAE related to nezulcitinib,phase I part A; [21],0 n (%)
same,Total participants with TEAEs,phase I part A; [21],4 (67) n (%)
same,TEAE Cough,phase I part A; [22],0 n (%)
same,TEAE Dizziness,phase I part A; [22],0 n (%)
same,TEAE Headache,phase I part A; [22],0 n (%)
same,TEAE related to nezulcitinib,phase I part A; [22],0 n (%)
same,Total participants with TEAEs,phase I part A; [22],0 n (%)
same,TEAE Cough,phase I part A; [23],1 (17) n (%)
same,TEAE Dizziness,phase I part A; [23],1 (17) n (%)
same,TEAE Headache,phase I part A; [23],0 n (%)
same,TEAE related to nezulcitinib,phase I part A; [23],0 n (%)
same,Total participants with TEAEs,phase I part A; [23],2 (33) n (%)
same,tolerability,"phase I part A; single inhaled dose, healthy participants",generally well‐tolerated
same,metabolic stability in lung S9,[14],relatively stable
